Legend:
PTP1B-OX(P) = assay: SPR; assay type: binding; settings: 14-3-3ζ 5000 nM (Fig. 2c), HBS-N pH 7.4, 25 °C
Summary of the method: (§1)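 His-PTP1B (1–321) kept in TCEP. For oxidized, phosphorylated form: H2O2 oxidation (250 μM, 10 min, RT), desalting into reductant-free kinase buffer, AKT phosphorylation 16 h at 30°C. Captured on Ni2+-activated NTA chip (2.7 μM injected); reference cell had no NiCl2. 14-3-3ζ in HBS-N pH 7.4 injected at 30 μl/min, 3 min dissociation, 2 M NaCl regeneration, 25 °C.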

reduced PTP1B (PTP1B-R) = assay: SPR; assay type: binding; settings: 14-3-3ζ 5000 nM (Fig. 2c), HBS-N pH 7.4, 25 °C
Summary of the method: as §1

reduced PTP1B = assay: in vitro pull-down of reduced PTP1B with 14-3-3ζ; assay type: binding; settings: 50 nM PTP1B-R, 5 μM 14-3-3ζ, pH 7.4, 2 hours at 4°C, immunoblot
Summary of the method: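 Bacterial His-PTP1B (1–321) kept in 1 mM TCEP; GST-14-3-3ζ purified on glutathione agarose. Reduced PTP1B 50 nM with 14-3-3ζ 5 μM in HEPES binding buffer (BSA, Tween, pH 7.4), 2 h at 4°C. Glutathione agarose capture 1 h at 4°C, three washes, SDS-PAGE; immunoblot with anti-PTP1B and anti-GST.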

[1] = tested on: PTP1B–14-3-3ζ association; assay type: cell-based
14-3-3ζ = assay: pTyr loop derived-peptide pulldown from HEK293T lysates, iTRAQ LC-MS/MS; assay type: binding, human
PTP1B [2] = assay: cysteinyl-labeling assay; assay type: cell-based; settings: EGF 100 ng/ml, indicated times; three independent experiments
PTP1B [3] = assay: PTP1B catalytic activity; assay type: cell-based; settings: EGF 100 ng/ml, pNPP, N=3 independent experiments

14-3-3ζ: bacterially expressed, purified GST-14-3-3-ζ protein
SPR binding of 14-3-3ζ to oxidized, phosphorylated PTP1B (PTP1B-OX(P)): specifically binds to PTP1B in its oxidized and phosphorylated inactive state | SPR binding of 14-3-3ζ to active reduced PTP1B (reduced PTP1B (PTP1B-R)): not to the active reduced form of the enzyme | interaction of 14-3-3ζ with reduced PTP1B, in vitro pull-down (reduced PTP1B): no interaction occurred with reduced PTP1B

CC(=O)N[C@@H](CS)C(=O)O [NAC, N-acetylcysteine, reference compound]
PTP1B–14-3-3ζ association in cells, NAC ([1]; NAC 1 mM, 1 h, EGF stimulation, two independent experiments (Fig. 1d)): Redox-dependent association between PTP1B and 14-3-3ζ was confirmed

CKNRNRYRDVS [pTyr loop-derived-peptide]
enrichment of 14-3-3ζ by peptide bait (iTRAQ) (14-3-3ζ; HEK293T lysate, 90 minutes at 4 °C, vs cysteine control beads): one of the most abundant proteins, and the most abundant 14-3-3 isoform | nature of interaction of unphosphorylated loop peptide with 14-3-3ζ (14-3-3ζ; concluded from SPR compared with MS analysis): occurs indirectly via a protein intermediate

EGF: epidermal growth factor, 100 ng/ml, used to activate EGFR
reversible oxidation (biotinylation) of PTP1B, EGF (PTP1B [2]): PTP1B biotinylation was detected in a transient manner at 1 and 2 minutes | PTP1B–14-3-3ζ association following EGF ([1]; EGF 100 ng/ml, 0-10 min, HEK293T, three independent experiments): transient association between PTP1B and 14-3-3ζ between 2 to 5 minutes | PTP1B activity after EGF 10 min (PTP1B [3]): mostly recovered
